The target of data set [1] is D(2) dopamine receptor (Homo sapiens, UniProt P14416). The experiment in a line: Displacement of [3H]-N-methylspiperone from recombinant human D2 receptor stably expressed in fibroblast cell membranes measured after 90 mins by microbeta scintillation counting method.
In data set [2] the target is 5-hydroxytryptamine receptor 2A (Homo sapiens, UniProt P28223). In words: Agonist activity at 5HT2A receptor (unknown origin) expressed in HEK293 cells co-expressing Gq assessed as induction of calcium mobilization measured at 1 sec interval for 60 secs by Fluo-4 calcium dye based FLIPR assay. The data set is classed as cell-based. To be noted: hek293, 1 min. For orientation: A change in cytosolic calcium serves as a functional read-out for many receptors and channels.
5-hydroxytryptamine receptor 2A, sequence (P28223 whole entry): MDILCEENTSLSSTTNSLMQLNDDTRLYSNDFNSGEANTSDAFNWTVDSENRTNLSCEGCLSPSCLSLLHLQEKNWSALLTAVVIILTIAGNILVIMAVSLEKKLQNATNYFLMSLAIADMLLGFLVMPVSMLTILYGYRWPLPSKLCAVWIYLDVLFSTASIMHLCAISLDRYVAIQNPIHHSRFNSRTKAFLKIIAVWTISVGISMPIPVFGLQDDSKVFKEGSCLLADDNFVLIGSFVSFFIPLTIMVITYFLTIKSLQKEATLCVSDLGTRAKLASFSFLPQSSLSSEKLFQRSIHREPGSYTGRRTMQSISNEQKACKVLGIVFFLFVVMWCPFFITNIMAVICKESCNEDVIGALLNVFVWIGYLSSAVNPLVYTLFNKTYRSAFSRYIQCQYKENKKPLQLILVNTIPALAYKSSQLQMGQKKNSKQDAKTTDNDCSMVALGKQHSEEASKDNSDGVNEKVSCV

Data set [3] deals with T1, 5-hydroxytryptamine receptor 2C (Homo sapiens, UniProt P28335).
T1 sequence (P28335 whole entry): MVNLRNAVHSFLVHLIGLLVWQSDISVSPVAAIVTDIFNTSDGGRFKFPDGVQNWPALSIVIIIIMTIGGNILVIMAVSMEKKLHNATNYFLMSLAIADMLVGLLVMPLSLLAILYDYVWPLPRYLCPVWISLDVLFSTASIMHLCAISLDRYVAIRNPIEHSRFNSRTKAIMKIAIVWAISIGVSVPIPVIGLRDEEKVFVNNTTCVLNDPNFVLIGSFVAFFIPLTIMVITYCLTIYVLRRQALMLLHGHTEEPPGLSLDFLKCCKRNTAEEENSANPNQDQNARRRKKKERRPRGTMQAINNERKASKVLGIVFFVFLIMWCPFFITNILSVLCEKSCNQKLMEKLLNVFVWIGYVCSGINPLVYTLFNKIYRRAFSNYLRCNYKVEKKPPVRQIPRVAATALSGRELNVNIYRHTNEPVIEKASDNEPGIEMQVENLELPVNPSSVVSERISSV
The experiment in a line: Antagonist activity at human 5HT2C receptor stably expressed in HEK293 cells co-expressing Gq assessed as inhibition of 5-HT-induced calcium mobilization preincubated for 15 mins followed by 5-HT addition and measured at 1 sec interval for 60 secs by Fluo-4 calcium dye based FLIPR assay. Format: functional, cell-based. The gist of the method:
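5-HT2C stably transfected HEK293 cells, loaded with Fluo-4 Direct (HBSS, 20 mM HEPES pH 7.4, 2.5 mM probenecid; 50 min 37 °C, 10 min room temperature). Test compound added, then 5-HT (final 1 nM) 15 min later.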

Data set [4] addresses D(1A) dopamine receptor (Homo sapiens, UniProt P21728). The experiment in a line: Displacement of [3H]-SCH23390 from recombinant human D1 receptor transiently expressed in HEKT cell membranes measured after 90 mins by microbeta scintillation counting method.
Data set [5] concerns the target D(1B) dopamine receptor (Homo sapiens, UniProt P21918). The experiment in a line: Displacement of [3H]-SCH23390 from recombinant human D5 receptor transiently expressed in HEKT cell membranes measured after 90 mins by microbeta scintillation counting method. Background: Displacement assays read how much labelled ligand stays bound in the presence of the test substance.

Data set [6] deals with 5-hydroxytryptamine receptor 2B (Homo sapiens, UniProt P41595). In words: Agonist activity at 5HT2B receptor (unknown origin) expressed in HEK293 cells co-expressing Gq assessed as induction of calcium mobilization measured at 1 sec interval for 60 secs by Fluo-4 calcium dye based FLIPR assay. To be noted: hek293, 1 min. The data set is classed as cell-based.
5-hydroxytryptamine receptor 2B, sequence (P41595 whole entry): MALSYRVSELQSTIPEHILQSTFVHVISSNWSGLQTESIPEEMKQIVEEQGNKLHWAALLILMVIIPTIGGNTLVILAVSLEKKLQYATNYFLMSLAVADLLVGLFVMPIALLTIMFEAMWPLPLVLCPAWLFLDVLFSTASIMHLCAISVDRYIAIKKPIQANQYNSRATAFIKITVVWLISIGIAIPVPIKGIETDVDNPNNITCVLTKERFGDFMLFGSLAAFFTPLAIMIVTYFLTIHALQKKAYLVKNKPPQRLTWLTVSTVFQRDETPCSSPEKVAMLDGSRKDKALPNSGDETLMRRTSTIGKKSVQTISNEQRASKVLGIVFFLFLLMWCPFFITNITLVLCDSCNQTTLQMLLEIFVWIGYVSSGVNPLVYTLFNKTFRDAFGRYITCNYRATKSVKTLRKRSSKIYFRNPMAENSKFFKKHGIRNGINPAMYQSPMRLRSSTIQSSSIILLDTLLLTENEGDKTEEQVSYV
Data set [7] addresses T2, D(4) dopamine receptor (Homo sapiens, UniProt P21917).
T2 sequence (P21917 whole entry): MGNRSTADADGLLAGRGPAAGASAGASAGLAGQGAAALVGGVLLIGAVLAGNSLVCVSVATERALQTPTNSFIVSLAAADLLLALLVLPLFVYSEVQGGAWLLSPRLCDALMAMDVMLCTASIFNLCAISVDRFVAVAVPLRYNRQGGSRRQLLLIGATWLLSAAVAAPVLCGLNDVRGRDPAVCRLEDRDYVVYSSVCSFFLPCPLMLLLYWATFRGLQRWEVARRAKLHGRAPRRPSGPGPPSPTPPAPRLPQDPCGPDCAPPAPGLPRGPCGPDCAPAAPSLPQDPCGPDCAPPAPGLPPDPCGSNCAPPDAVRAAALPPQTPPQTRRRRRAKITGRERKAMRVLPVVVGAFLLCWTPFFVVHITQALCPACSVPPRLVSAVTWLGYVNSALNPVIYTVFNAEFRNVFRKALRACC
In words: Displacement of [3H]-N-methylspiperone from recombinant human D4 receptor stably expressed in HEK cell membranes measured after 90 mins by microbeta scintillation counting method.

The target in data set [8] is T1, 5-hydroxytryptamine receptor 2C. In words: Displacement of [3H]-Mesulergine from recombinant human 5HT2C receptor expressed in HEKT cell membranes measured after 90 mins by microbeta scintillation counting method.
In data set [9] the target is D(3) dopamine receptor (Homo sapiens, UniProt P35462). The experiment in a line: Displacement of [3H]-N-methylspiperone from recombinant human D3 receptor (unknown origin) measured after 90 mins by microbeta scintillation counting method.
D(3) dopamine receptor, sequence (P35462 whole entry): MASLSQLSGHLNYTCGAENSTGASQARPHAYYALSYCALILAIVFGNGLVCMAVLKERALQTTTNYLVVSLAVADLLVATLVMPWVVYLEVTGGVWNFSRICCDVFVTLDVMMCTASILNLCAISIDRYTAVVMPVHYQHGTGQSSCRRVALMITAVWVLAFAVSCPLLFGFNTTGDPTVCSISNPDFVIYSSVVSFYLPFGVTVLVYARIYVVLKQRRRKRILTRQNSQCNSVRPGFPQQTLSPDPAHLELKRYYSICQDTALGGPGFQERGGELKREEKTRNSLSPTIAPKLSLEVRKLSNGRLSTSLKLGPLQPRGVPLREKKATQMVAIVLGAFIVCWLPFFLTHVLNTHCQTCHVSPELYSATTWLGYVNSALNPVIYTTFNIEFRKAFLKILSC

One may read the Ki as a dissociation constant, usually derived from enzyme kinetics or from competition with a known ligand. The term IC50 denotes the concentration that inhibits the measured activity by half.

D(1A) dopamine receptor, sequence (P21728 whole entry): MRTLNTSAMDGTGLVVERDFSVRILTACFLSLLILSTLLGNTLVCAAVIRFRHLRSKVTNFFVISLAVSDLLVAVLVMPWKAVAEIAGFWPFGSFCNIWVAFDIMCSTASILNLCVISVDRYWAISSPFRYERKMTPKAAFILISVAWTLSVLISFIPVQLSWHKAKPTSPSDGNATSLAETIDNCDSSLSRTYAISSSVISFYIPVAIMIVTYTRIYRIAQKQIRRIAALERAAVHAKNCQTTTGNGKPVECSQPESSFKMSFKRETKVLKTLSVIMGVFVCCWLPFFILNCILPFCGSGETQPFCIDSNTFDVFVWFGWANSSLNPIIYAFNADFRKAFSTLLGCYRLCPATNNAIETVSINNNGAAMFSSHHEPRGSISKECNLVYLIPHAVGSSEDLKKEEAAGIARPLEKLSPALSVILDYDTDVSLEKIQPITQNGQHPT
D(1B) dopamine receptor, sequence (P21918 whole entry): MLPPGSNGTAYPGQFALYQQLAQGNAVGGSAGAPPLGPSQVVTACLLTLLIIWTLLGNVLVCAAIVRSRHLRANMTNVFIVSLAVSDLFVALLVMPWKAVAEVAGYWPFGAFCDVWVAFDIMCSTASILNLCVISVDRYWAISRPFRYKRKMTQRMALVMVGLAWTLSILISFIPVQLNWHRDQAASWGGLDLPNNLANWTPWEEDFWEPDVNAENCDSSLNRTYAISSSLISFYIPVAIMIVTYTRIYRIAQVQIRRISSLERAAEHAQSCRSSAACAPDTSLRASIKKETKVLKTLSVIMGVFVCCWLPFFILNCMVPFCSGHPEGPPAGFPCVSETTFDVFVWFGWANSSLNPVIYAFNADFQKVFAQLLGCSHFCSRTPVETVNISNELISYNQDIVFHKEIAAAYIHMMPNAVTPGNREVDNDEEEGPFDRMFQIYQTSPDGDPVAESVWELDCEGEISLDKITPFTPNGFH
D(2) dopamine receptor, sequence (P14416 whole entry): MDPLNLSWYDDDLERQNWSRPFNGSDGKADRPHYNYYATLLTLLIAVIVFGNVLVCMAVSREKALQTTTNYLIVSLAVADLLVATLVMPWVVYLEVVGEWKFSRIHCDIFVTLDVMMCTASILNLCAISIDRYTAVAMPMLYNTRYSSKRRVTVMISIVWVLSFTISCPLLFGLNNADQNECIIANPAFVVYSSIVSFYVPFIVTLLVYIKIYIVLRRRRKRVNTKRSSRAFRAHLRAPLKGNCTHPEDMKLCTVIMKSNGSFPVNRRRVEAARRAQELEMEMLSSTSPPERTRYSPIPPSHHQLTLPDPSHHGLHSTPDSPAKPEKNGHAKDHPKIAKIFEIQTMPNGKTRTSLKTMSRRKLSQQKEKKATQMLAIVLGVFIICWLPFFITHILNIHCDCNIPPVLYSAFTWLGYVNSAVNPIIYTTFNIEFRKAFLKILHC

Consider `CCCN(CCCCNC(=O)c1ccc(-c2ccccn2)cc1)C[C@H]1C[C@@H]1c1cc(F)ccc1OC.Cl`, for which the Ki in data set [1] was 1230 nM; in data set [4] it was 1070 nM; in [5] it was > 5000 nM; in data set [7] it was 851 nM; in data set [8], 50.1 nM. Further, the values for the Activity entry in data set [2] and in [6] were “Active” and “Not Active”, respectively. Also, the IC50 in data set [3] stood at 860 nM.
Turning to `CCN(CCCCNC(=O)c1cc2ccccc2[nH]1)CC1CC1c1cc(F)ccc1OC` (stereo unspecified), the Ki was 380 nM in [1]; 23.4 nM in data set [9]; 1080 nM in [4]; > 5000 nM in [5]; 220 nM in data set [7]; 49 nM in [8].
Turning to `CCCN(CCCCNC(=O)c1ccc2ccccc2c1)CC1CC1c1ccc(Cl)cc1` (stereo unspecified), the Ki in [1] was determined as 4610 nM; in data set [9] it was 32.6 nM; in data set [4], 509 nM; in [5], 6110 nM; in data set [7], 1590 nM; in data set [8], 179 nM.
In the case of `CCCN(CCCCNC(=O)c1ccc2ccccc2c1)CC1CC1c1cc(F)ccc1OC` (stereo unspecified), the Ki in [1] stood at 1080 nM; in [9] it was 14.5 nM; in data set [4], 967 nM; in data set [5], 2200 nM; in data set [7], 844 nM; in [8], 63.1 nM.
`CCN(CCCCNC(=O)c1ccc2ccccc2c1)CC1CC1c1cc(Cl)ccc1OC` (stereo unspecified): the Ki in data set [1] was 408 nM; in data set [9], 23.4 nM; in data set [4], 1980 nM; in data set [5], 571 nM; in data set [7] it was 553 nM; in [8], 49 nM.
Regarding `COc1ccc(F)cc1C1CC1CN(CCCSc1nnc(-c2ccccc2)n1C)CC1CC1` (stereo unspecified), the Ki in data set [1] is > 5000 nM; in [9], 64.6 nM; in [4], 1080 nM; in data set [5], 1200 nM; in [7], 292 nM; in data set [8] it was 126 nM.
In the case of `CCCN(CCCCNC(=O)c1cc2ccccc2[nH]1)CC1CC1c1ccc(C(F)(F)F)cc1` (stereo unspecified), the Ki in [1] was > 5000 nM; in data set [9] it was 33.1 nM; in [4], 1280 nM; in data set [5], 8190 nM; in data set [7] it was 2070 nM; in data set [8], 1310 nM.
As to `CCN(CCCCNC(=O)c1ccc2ccccc2c1)CC1CC1c1cc(F)ccc1OC` (stereo unspecified), the Ki in [1] was 407 nM; in [9], 15 nM; in [4] it was 986 nM; in data set [5] it was 1720 nM; in [7], 385 nM; in [8] it was 57.5 nM.
On to `CCCN(CCCCNC(=O)c1cc2ccccc2[nH]1)CC1CC1c1cccc(Cl)c1` (stereo unspecified), for which the Ki in data set [1] was 3490 nM; in data set [9], 11.1 nM; in data set [4], 992 nM; in data set [5], > 5000 nM; in data set [7], 878 nM; in [8] it was 132 nM.
With `CCCN(CCCCNC(=O)c1ccc(-c2ccccn2)cc1)CC1CC1c1cc(Cl)ccc1OC` (stereo unspecified), the Ki in data set [1] is 2100 nM; in data set [9], 39.4 nM; in data set [4] it was > 5000 nM; in data set [5], > 5000 nM; in data set [7], 1830 nM; in data set [8], 136 nM.
Regarding `COc1ccc(Cl)cc1C1CC1CN(CCCSc1nnc(-c2ccccc2)n1C)CC1CC1` (stereo unspecified), the Ki in data set [1] was 216 nM; in data set [9] it was 23.7 nM; in [4], 636 nM; in [5], > 5000 nM; in data set [7], 163 nM; in [8] it was 274 nM.
As to `CCCN(CCCCNC(=O)c1ccc2ccccc2c1)CC1CC1c1ccc(C(F)(F)F)cc1` (stereo unspecified), the Ki in data set [1] was > 5000 nM; in [9], 43 nM; in data set [4] it was 1710 nM; in [5], 5800 nM; in [7], 215 nM; in data set [8], 1260 nM.
For `CCCN(CCCCNC(=O)c1cc2ccccc2[nH]1)CC1CC1c1cc(F)ccc1OC` (stereo unspecified), the Ki in data set [1] came out at 507 nM; in data set [9], 11.2 nM; in [4] it was 871 nM; in [5], 789 nM; in [7] it was 376 nM; in data set [8] it was 68 nM.
For the molecule `CCCN(CCCCNC(=O)c1cc2ccccc2[nH]1)CC1CC1c1cc(Cl)ccc1OC` (stereo unspecified), the Ki in data set [1] was 1420 nM; in data set [9], 11.5 nM; in data set [4], 818 nM; in data set [5] it was 4230 nM; in data set [7], 575 nM; in data set [8], 85.1 nM.

The record behind these values is ChEMBL document CHEMBL4402598, “Design and Synthesis of Bitopic 2-Phenylcyclopropylmethylamine (PCPMA) Derivatives as Selective Dopamine D3 Receptor Ligands” (J Med Chem, 2020).
